Key:
[1] = tested on: Kidney; assay: Biodistribution in iv dosed rat kidney after 60 mins; type: ADME, organism-based; details: in vivo, 1 h
Procedure, shortened: (§1)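 [18F]-labeled tracer was given to rats under isoflurane anesthesia: 0.2 ml sterile water with 1 mg/mL BSA and 10–100 μCi, into the femoral vein. Three rats per group. Animals were killed by cervical dislocation under anesthesia at the stated time. Organs were removed, weighed and counted. Uptake was calculated as percent dose against a 1% aliquot of the injected dose counted alongside.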

[2] = tested on: Bone; assay: Biodistribution in iv dosed rat bone after 120 mins; type: ADME, organism-based, Bone element; details: in vivo, 2 h; procedure, shortened: as §1
[3] = tested on: Muscle tissue; assay: Biodistribution in iv dosed rat muscle after 2 mins; type: ADME, organism-based; details: in vivo; procedure, shortened: as §1
[4] = tested on: Blood; assay: Biodistribution in iv dosed rat blood after 240 mins; type: ADME, organism-based; details: in vivo, 4 h; procedure, shortened: as §1
[5] = tested on: Muscle tissue; assay: Biodistribution in iv dosed rat muscle after 240 mins; type: ADME, organism-based; details: in vivo, 4 h; procedure, shortened: as §1
[6] = tested on: Heart; assay: Biodistribution in iv dosed rat heart after 240 mins; type: ADME, organism-based; details: in vivo, 4 h; procedure, shortened: as §1
[7] = tested on: Spleen; assay: Biodistribution in iv dosed rat spleen after 60 mins; type: ADME, organism-based; details: in vivo, 1 h
[8] = tested on: Striatum; assay: Biodistribution in iv dosed rat striatum assessed as radioactivity after 2 mins; type: ADME, organism-based; details: in vivo
[9] = tested on: Nucleic Acid; assay: Ratio of drug level in cortex to cerebellum in rat assessed as radioactivity after 240 mins; type: ADME, tissue-based; details: in vivo, 4 h
[10] = tested on: Nucleic Acid; assay: Ratio of drug level in cortex to cerebellum in rat assessed as radioactivity after 30 mins; type: ADME, tissue-based; details: in vivo, 0.5 h
Procedure, shortened: (§2)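 Groups of three normal rats under isoflurane received the [18F] tracer (10–100 μCi in 0.2 ml sterile water containing 1 mg/mL BSA) into the femoral vein. They were killed by cervical dislocation under anesthesia at the stated time. Cortex, striatum, hippocampus, hypothalamus and cerebellum were dissected, weighed and gamma-counted. %dose/g was set against a 100-fold diluted dose aliquot, and each region was divided by cerebellum.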

[11] = tested on: Nucleic Acid; assay: Ratio of drug level in cortex to cerebellum in rat assessed as radioactivity after 2 mins; type: ADME, tissue-based; details: in vivo
[12] = tested on: Liver; assay: Biodistribution in iv dosed rat liver after 120 mins; type: ADME, organism-based; details: in vivo, 2 h; procedure, shortened: as §1
[13] = tested on: Nucleic Acid; assay: Ratio of drug level in hippocampus to cerebellum in rat assessed as radioactivity after 60 mins; type: ADME, tissue-based; details: in vivo, 1 h
[14] = tested on: Lung; assay: Biodistribution in iv dosed rat lungs after 240 mins; type: ADME, organism-based; details: in vivo, 4 h; procedure, shortened: as §1
[15] = tested on: Zone of skin; assay: Biodistribution in iv dosed rat skin after 60 mins; type: ADME, organism-based; details: in vivo, 1 h
[16] = tested on: Heart; assay: Biodistribution in iv dosed rat heart after 2 mins; type: ADME, organism-based; details: in vivo; procedure, shortened: as §1
[17] = tested on: Nucleic Acid; assay: Ratio of drug level in hypothalamus to cerebellum in rat after 30 mins; type: ADME, tissue-based; details: in vivo, 0.5 h
Procedure, shortened: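 Rats, 3 per group, given ¹⁸F tracer (10–100 μCi, 0.2 ml sterile water with 1 mg/mL BSA) into the femoral vein under isoflurane. Brain regions, including hypothalamus, striatum and cerebellum, dissected, weighed and counted. % dose/g calculated against a 1% diluted aliquot of the dose. Region/cerebellum ratio is region %dose/g divided by cerebellum %dose/g. SD of the ratio propagated from both means and SDs.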

[18] = tested on: Lung; assay: Biodistribution in iv dosed rat lungs after 60 mins; type: ADME, organism-based; details: in vivo, 1 h; procedure, shortened: as §1
[19] = tested on: Liver; assay: Biodistribution in iv dosed rat liver after 240 mins; type: ADME, organism-based; details: in vivo, 4 h; procedure, shortened: as §1
[20] = tested on: Blood; assay: Biodistribution in iv dosed rat blood after 30 mins; type: ADME, organism-based; details: in vivo, 0.5 h; procedure, shortened: as §1
[21] = tested on: Nucleic Acid; assay: Ratio of drug level in cortex to cerebellum in rat assessed as radioactivity after 60 mins; type: ADME, tissue-based; details: in vivo, 1 h
[22] = tested on: Kidney; assay: Biodistribution in iv dosed rat kidney after 2 mins; type: ADME, organism-based; details: in vivo; procedure, shortened: as §1
[23] = tested on: Liver; assay: Biodistribution in iv dosed rat liver after 30 mins; type: ADME, organism-based; details: in vivo, 0.5 h; procedure, shortened: as §1
[24] = tested on: Brain; assay: Biodistribution in iv dosed rat brain after 240 mins; type: ADME, organism-based; details: in vivo, 4 h; procedure, shortened: as §1
[25] = tested on: Heart; assay: Biodistribution in iv dosed rat heart after 120 mins; type: ADME, organism-based; details: in vivo, 2 h; procedure, shortened: as §1
[26] = tested on: Lung; assay: Biodistribution in iv dosed rat lungs after 30 mins; type: ADME, organism-based; details: in vivo, 0.5 h; procedure, shortened: as §1
[27] = tested on: Nucleic Acid; assay: Ratio of drug level in hypothalamus to cerebellum in rat assessed as radioactivity after 240 mins; type: ADME, tissue-based; details: in vivo, 4 h
[28] = tested on: Bone; assay: Biodistribution in iv dosed rat bone after 240 mins; type: ADME, organism-based, Bone element; details: in vivo, 4 h; procedure, shortened: as §1
[29] = tested on: Nucleic Acid; assay: Ratio of drug level in hippocampus to cerebellum in rat assessed as radioactivity after 240 mins; type: ADME, tissue-based; details: in vivo, 4 h
[30] = tested on: Nucleic Acid; assay: Ratio of drug level in striatum to cerebellum in rat assessed as radioactivity after 120 mins; type: ADME, tissue-based; details: in vivo, 2 h; procedure, shortened: as §2
[31] = tested on: Spleen; assay: Biodistribution in iv dosed rat spleen after 120 mins; type: ADME, organism-based; details: in vivo, 2 h
Procedure, shortened: (§3)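 Rats, 3 per group, under isoflurane. ¹⁸F tracer (10–100 μCi) in 0.2 ml sterile water with 1 mg/mL BSA injected into the femoral vein. Killed by cervical dislocation under anesthesia at the stated time. Organs removed, weighed and counted. % dose/organ calculated against counts of a 1% diluted aliquot of the injected dose.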

[32] = tested on: Muscle tissue; assay: Biodistribution in iv dosed rat muscle after 60 mins; type: ADME, organism-based; details: in vivo, 1 h; procedure, shortened: as §1
[33] = tested on: Striatum; assay: Biodistribution in iv dosed rat striatum assessed as radioactivity after 30 mins; type: ADME, organism-based; details: in vivo, 0.5 h
[34] = tested on: Zone of skin; assay: Biodistribution in iv dosed rat skin after 2 mins; type: ADME, organism-based; details: in vivo
[35] = tested on: Striatum; assay: Biodistribution in iv dosed rat striatum assessed as radioactivity after 60 mins; type: ADME, organism-based; details: in vivo, 1 h
[36] = tested on: Cortex; assay: Biodistribution in iv dosed rat cortex assessed as radioactivity after 240 mins; type: ADME, organism-based; details: in vivo, 4 h
Procedure, shortened: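 Rats received the [18F] tracer under isoflurane anesthesia: 0.2 ml sterile water with 1 mg/mL BSA and 10–100 μCi, into the femoral vein. Three rats per group. After cervical dislocation under anesthesia, the cortex was dissected, weighed and gamma-counted. Percent dose/g was calculated against a 100-fold diluted aliquot of the injected dose.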

[37] = tested on: Nucleic Acid; assay: Ratio of drug level in striatum to cerebellum in rat assessed as radioactivity after 240 mins; type: ADME, tissue-based; details: in vivo, 4 h
[38] = tested on: Liver; assay: Biodistribution in iv dosed rat liver after 60 mins; type: ADME, organism-based; details: in vivo, 1 h; procedure, shortened: as §1
[39] = tested on: Lung; assay: Biodistribution in iv dosed rat lungs after 120 mins; type: ADME, organism-based; details: in vivo, 2 h; procedure, shortened: as §1
[40] = tested on: Kidney; assay: Biodistribution in iv dosed rat kidney after 30 mins; type: ADME, organism-based; details: in vivo, 0.5 h; procedure, shortened: as §1
[41] = tested on: Nucleic Acid; assay: Ratio of drug level in striatum to cerebellum in rat assessed as radioactivity after 2 mins; type: ADME, tissue-based; details: in vivo
[42] = tested on: Spleen; assay: Biodistribution in iv dosed rat spleen after 30 mins; type: ADME, organism-based; details: in vivo, 0.5 h; procedure, shortened: as §3
[43] = tested on: Striatum; assay: Biodistribution in iv dosed rat striatum assessed as radioactivity after 240 mins; type: ADME, organism-based; details: in vivo, 4 h
[44] = tested on: Muscle tissue; assay: Biodistribution in iv dosed rat muscle after 120 mins; type: ADME, organism-based; details: in vivo, 2 h; procedure, shortened: as §1
[45] = tested on: Nucleic Acid; assay: Ratio of drug level in cortex to cerebellum in rat assessed as radioactivity after 120 mins; type: ADME, tissue-based; details: in vivo, 2 h; procedure, shortened: as §2
[46] = tested on: Kidney; assay: Biodistribution in iv dosed rat kidney after 120 mins; type: ADME, organism-based; details: in vivo, 2 h; procedure, shortened: as §1
[47] = tested on: Kidney; assay: Biodistribution in iv dosed rat kidney after 240 mins; type: ADME, organism-based; details: in vivo, 4 h; procedure, shortened: as §1
[48] = tested on: Spleen; assay: Biodistribution in iv dosed rat spleen after 2 mins; type: ADME, organism-based; details: in vivo
[49] = tested on: Nucleic Acid; assay: Ratio of drug level in striatum to cerebellum in rat assessed as radioactivity after 30 mins; type: ADME, tissue-based; details: in vivo, 0.5 h; procedure, shortened: as §2
[50] = tested on: Bone; assay: Biodistribution in iv dosed rat bone after 2 mins; type: ADME, organism-based, Bone element; details: in vivo; procedure, shortened: as §1
[51] = tested on: Zone of skin; assay: Biodistribution in iv dosed rat skin after 240 mins; type: ADME, organism-based; details: in vivo, 4 h
[52] = tested on: Lung; assay: Biodistribution in iv dosed rat lungs after 2 mins; type: ADME, organism-based; details: in vivo; procedure, shortened: as §1
[53] = Partition coefficient, log P at pH 7.4; type: physicochemical; details: octanol/water
[54] = tested on: Zone of skin; assay: Biodistribution in iv dosed rat skin after 30 mins; type: ADME, organism-based; details: in vivo, 0.5 h; procedure, shortened: as §3
[55] = tested on: Nucleic Acid; assay: Ratio of drug level in hippocampus to cerebellum in rat assessed as radioactivity after 2 mins; type: ADME, tissue-based; details: in vivo
[56] = tested on: Zone of skin; assay: Biodistribution in iv dosed rat skin after 120 mins; type: ADME, organism-based; details: in vivo, 2 h; procedure, shortened: as §3
[57] = tested on: Striatum; assay: Biodistribution in iv dosed rat striatum assessed as radioactivity after 120 mins; type: ADME, organism-based; details: in vivo, 2 h
[58] = tested on: Nucleic Acid; assay: Ratio of drug level in hippocampus to cerebellum in rat assessed as radioactivity after 30 mins; type: ADME, tissue-based; details: in vivo, 0.5 h; procedure, shortened: as §2
[59] = tested on: Liver; assay: Biodistribution in iv dosed rat liver after 2 mins; type: ADME, organism-based; details: in vivo; procedure, shortened: as §1

CN(C)Cc1cc(OCC[18F])ccc1Sc1ccccc1N
Drug uptake [1]: 4.04 %ID | Drug uptake [2]: 2.92 %ID | Drug uptake [3]: 16.55 %ID | Drug uptake [4]: 1.74 %ID | Drug uptake [5]: 2.28 %ID | Drug uptake [6]: 0.04 %ID | Drug uptake [7]: 0.35 %ID | Drug uptake [8]: 1.01 % ID/g | Ratio [9]: 2.44 | Ratio [10]: 3.26 | Ratio [11]: 1.53 | Drug uptake [12]: 7.68 %ID | Ratio [13]: 3.75 | Drug uptake [14]: 0.33 %ID | Drug uptake [15]: 8.44 %ID | Drug uptake [16]: 0.95 %ID | Ratio [17]: 3.79 | Drug uptake [18]: 1.4 %ID | Drug uptake [19]: 2.26 %ID | Drug uptake [20]: 4.74 %ID | Ratio [21]: 4.78 | Drug uptake [22]: 7.93 %ID | Drug uptake [23]: 4.24 %ID | Drug uptake [24]: 0.18 %ID | Drug uptake [25]: 0.09 %ID | Drug uptake [26]: 2.25 %ID | Ratio [27]: 6.58 | Drug uptake [28]: 3.3 %ID | Ratio [29]: 2.14 | Ratio [30]: 3.85 | Drug uptake [31]: 0.26 %ID | Drug uptake [32]: 8.24 %ID | Drug uptake [33]: 0.8 % ID/g | Drug uptake [34]: 8.78 %ID | Drug uptake [35]: 0.7 % ID/g | Drug uptake [36]: 0.07 % ID/g | Ratio [37]: 2.72 | Drug uptake [38]: 3.74 %ID | Drug uptake [39]: 0.53 %ID | Drug uptake [40]: 4.56 %ID | Ratio [41]: 1.22 | Drug uptake [42]: 0.65 %ID | Drug uptake [43]: 0.08 % ID/g | Drug uptake [44]: 4.24 %ID | Ratio [45]: 4.6 | Drug uptake [46]: 2.66 %ID | Drug uptake [47]: 1.94 %ID | Drug uptake [48]: 1.22 %ID | Ratio [49]: 2.69 | Drug uptake [50]: 8.67 %ID | Drug uptake [51]: 3.77 %ID | Drug uptake [52]: 13.21 %ID | logD [53]: 2.15 | Drug uptake [54]: 8.66 %ID | Ratio [55]: 1.19 | Drug uptake [56]: 4.32 %ID | Drug uptake [57]: 0.36 % ID/g | Ratio [58]: 2.59 | Drug uptake [59]: 9.9 %ID
